HSF1 activator: HSF-1 activators, primary screen, NIH3T3-HGL cells, MG132 stress, luminescence, single point; NIH3T3-HGL HSF-1 luciferase reporter, 8 h; 100% = twice DMSO control signal; activation, % at 9 µM; actives 1.7% (n = 300,000); AID 504408, 2011;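 active = mean replicate activation of at least 50% with a set share of replicates each reaching 50%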
T cruzi inh: inhibitors of intracellular T. cruzi growth, primary screen, luminescence, NIH3T3 host cells | inhibition, % (test concentration not listed) | actives 1.4% (n = 300,000) | AID 1885, 2009 | T. cruzi beta-gal in NIH3T3, 90 h;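 active = mean inhibition across valid replicates above about 55%, limit read from the data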;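 also: signal also drops with host cell toxicity which is not excluded here; higher percent means less beta-gal luminescence so fewer parasites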
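Test system: β-gal T. cruzi (Tulahuen C4) inside NIH/3T3 cells / Quantity: 5,000 cells/well / Measured by: luminescence from GalScreen with 0.05% NP40, read after 60 min / Medium: DMEM plus 2% FBS / Measure: parasite load inhibition, % / Reagent: Tulahuen C4 trypomastigotes, 5000/well / Schedule: co-culture of at least 90 h after 3 h attachment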
HSF1 inh: HSF1 inhibitors in luciferase reporter cells, primary screen, cell-based, NIH3T3, luminescence; NIH3T3-HGL HSE-luciferase, MG132-induced, luminescence 8 h; active compounds read low; AID 2098, 2009; actives 0.77% (n = 300,000); activity change, negative = inhibition, % at 7.5 µM (by protocol);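 active = more than half of replicate wells show activity change below -50%, luminescence cut by over half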;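 also: luciferase reports HSF-1 transcriptional activity via heat shock element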
L major viab: Leishmania major promastigote growth inhibition, primary screen. Leishmania major promastigotes, resazurin fluorescence viability. inhibition, % at 10 µM. actives 9% (n = 200,000); in the data active = inhibition above about 50%;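 also: promastigotes grown with compound for 44 hours at 28 °C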
Hsp70 act: Hsp70 transcriptional activators, primary screen, cell-based, HeLa, Hsp70 promoter luciferase, luminescence, 10 µM | HeLa Hsp70 promoter luciferase reporter; scaled: vehicle 0, proteasome-inhibitor control 100% | activation, % at 10 µM | actives 0.04% (n = 200,000) | AID 1203, 2008;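 active = activation above the mean across all tested compounds plus 3 SD, cutoff set per campaign, cut at about 5.5% in these data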
Large screens that a line does not name were inactive. Only a selection was taken, and hits are over-represented in it overall.

NC(=O)c1ccsc1NC(=O)c1ccc(S(=O)(=O)N2CCCc3ccccc32)cc1	L major viab 99.5
COc1cc2c(cc1OC)CN(Cc1cc(OC)c(O)c(OC)c1)CC2	none
CCN(Cc1ccccc1)C(c1ccncc1)c1nnnn1C(C)(C)C (stereo not given)	none
CCN(CC)c1ccc(/C=C/C(=O)c2cccnc2)cc1	none
Cc1cccc(C)c1N(CC(=O)N/N=C/c1cc(Br)c(C)o1)S(C)(=O)=O	L major viab 70.5
COc1cccc(CC(=O)N[C@@H](CCSC)c2nc3ccccc3[nH]2)c1	HSF1 inh -53.7
CCN(CC)S(=O)(=O)c1cccc(C(=O)/C=C2/N(C)c3ccccc3C2(C)C)c1	T cruzi inh 56.8
Cc1ccc(CN2CCN(/N=C/c3ccc(C(F)(F)F)cc3)CC2)cc1	none
COc1cccc(C(=O)Oc2ccc(/C=N/Nc3ccc(C(=O)O)cc3)cc2OC)c1	none (no result: L major viab, Hsp70 act)
CCn1c(=O)n(CC)c2cc(S(=O)(=O)NCCOc3ccccc3)c(C)cc21	L major viab 99.5
NC(=O)CSc1nc2ccccc2c(=O)n1Cc1ccco1	none
O=C(CN1CCc2cc3c(cc2C1)OCCCO3)Nc1cccc(Br)c1	none (no result: L major viab, Hsp70 act)
CCOC(=O)C1=C(C)NC(C)=C(C(=O)OCC)C1/C=C/c1ccccc1OC	HSF1 activator 67
O=c1[nH]c(SCc2ccccc2[N+](=O)[O-])nc2nc[nH]c12	none (no result: L major viab, Hsp70 act)
CCOc1cc(CNCC(C)C)c(Cl)cc1OCC(=O)Nc1ccccc1	L major viab 82
CCC(C)[C@H](N)c1nnc(SCC(=O)c2ccc(Cl)cc2)o1 (stereo not given in full)	L major viab 90.3
CCOC(=O)Cc1csc(NC(=O)Cc2ccc(Cl)cc2)n1	none (no result: L major viab, Hsp70 act)
CCOc1ccc(OCCNC2CCCC2)cc1	L major viab 84
O=c1[nH]c(N/N=C/c2ccccc2)nc2ccccc12	L major viab 58
O=C(CCl)Nc1ccccc1Sc1ccc(Cl)cc1	none
COc1cc([N+](=O)[O-])ccc1NC(=O)NCc1ccco1	none
COc1ccc(S(=O)(=O)Cc2ccc(C(=O)N3CCN(C4CCCCC4)CC3)o2)cc1	L major viab 99
C=C(C)C1CC=C(C)/C(=N/NC(=O)c2cccc([N+](=O)[O-])c2)C1 (stereo not given)	L major viab 100
COc1ccccc1C(=O)NC(=S)NNC(=O)c1sc2ccccc2c1Cl	L major viab 90
Cc1cccc(NC(=S)N(CCN(C)C)Cc2cccs2)c1	none
CN(Cc1ccccc1)c1ccc(N2C(=O)CCCC2=O)cc1[N+](=O)[O-]	L major viab 81
O=C(Nc1ccccc1Cl)c1ccc(-c2ccccn2)s1	HSF1 activator 67.7 (no result: L major viab, Hsp70 act)
CCCN(Cc1ccccc1)C(=S)Nc1ccc(F)cc1	none
COC(=O)c1c(NC(=O)C2CCCCC2)sc2c1CC(C)(C)NC2(C)C	none (no result: L major viab, Hsp70 act)
O=C(COc1ccc([N+](=O)[O-])cc1)Nc1nnc(-c2cccnc2)s1	none (no result: L major viab, Hsp70 act)
COc1ccccc1-c1nc(-c2ccncc2)no1	none
COc1cc(-c2nc(-c3ccccc3)c(-c3cccs3)[nH]2)cc(OC)c1OC	T cruzi inh 62, L major viab 90
CN1CCN(CCCNC(=O)c2ccc(/C=C3\Sc4ccccc4N(Cc4ccc(F)cc4)C3=O)cc2)CC1	T cruzi inh inconclusive, L major viab 100
COc1cc(CCC(=O)Nc2ccc(S(=O)(=O)NC3=NCCCCC3)cc2)cc(OC)c1OC	none
O=C(/C=C/c1ccco1)NC(=S)Nc1nc(-c2ccc3ccccc3c2)cs1	HSF1 activator 136
CNC(=O)c1c(NC(=O)c2ccc(S(=O)(=O)N(C)c3ccccc3)cc2)sc2c1CCN(C(C)C)C2	none (no result: L major viab, Hsp70 act)
ClC1=C(Cl)C(Cl)=C(Cl)C1=C/C=C/c1ccccc1	T cruzi inh 63 (no result: L major viab, Hsp70 act)
CCCCN1C=CC(=C2C(=O)c3ccccc3C2=O)C=C1	HSF1 inh -82.5, L major viab 53.0
CCS(=O)(=O)N1CCN(Cc2ccccc2OC)CC1	L major viab 60
O=C(NCc1ccccn1)C1Nc2ccc(C(F)(F)F)cc2C2C=CCC12 (stereo not given)	none (no result: L major viab, Hsp70 act)
Cc1cccc(C(=O)Nc2ccc(N3CCN(S(C)(=O)=O)CC3)cc2)c1	none
O=C(N/N=C/c1cc2c(cc1Br)OCO2)c1ccccn1	HSF1 activator 60 (no result: L major viab, Hsp70 act)
COc1cccc(OCc2cc(/C=N/Nc3ccc(C(=O)O)cc3)ccc2OC)c1	HSF1 inh -73 (no result: L major viab, Hsp70 act)
Cc1ccc(Cl)cc1NC(=O)C1COc2ccccc2O1 (stereo not given)	HSF1 inh -64 (no result: L major viab, Hsp70 act)
CCCCN(CC)Cc1ccc(CNC(=S)Nc2ccccc2F)o1	none
Cc1c(NC(=O)c2ncn[nH]2)cccc1-c1nc2ccccc2s1	L major viab 100
CCOc1ccc(NC(=O)C2CCN(S(=O)(=O)c3ccc4c(c3)NC(=O)C(C)S4)CC2)cc1 (stereo not given)	none (no result: L major viab, Hsp70 act)
O=C(NC1CCCN(Cc2ccc(Cl)cc2)C1)c1cnc2ccccn2c1=O (stereo not given)	none (no result: L major viab, Hsp70 act)
CCCCn1c(NC(=O)C2CCCCC2)nc2ccccc21	L major viab 71
O=C(C[n+]1ccccc1)N/N=C/c1ccccc1C(F)(F)F	none (no result: L major viab, Hsp70 act)
O=C(CCN1C(=O)c2ccccc2S1(=O)=O)Nc1cccc(F)c1	none (no result: L major viab, Hsp70 act)
O=C(/C=C/c1ccco1)NCCCN1CCOCC1	none
Cc1cccc(N2CCN(c3ccc(N4C(=O)CCCC4=O)cc3[N+](=O)[O-])CC2)c1C	L major viab 58
Cc1ccc(S(=O)(=O)N2CCOCC2)cc1C(=O)Nc1nc(-c2cccnc2)cs1	none
COC(=O)C1Cc2c([nH]c3ccccc23)C2(CCN(Cc3ccccc3)CC2)N1 (stereo not given)	T cruzi inh 71 (no result: L major viab, Hsp70 act)
O=C(CCCCn1c(=O)[nH]c2ccsc2c1=O)NCc1cccnc1	HSF1 inh -56
C=CCNC(=O)/C(C#N)=C/c1c(C)nn(-c2ccc(Cl)cc2)c1Cl	L major viab 88.6
O=C(CCCC(=O)Nc1ccc(Br)cc1)N/N=C/c1ccccc1	none (no result: L major viab, Hsp70 act)
C/C(=N\OC(=O)c1c(-c2c(F)cccc2Cl)noc1C)c1nccs1	none
COc1ccccc1N1CCN(C2CCN(C(=O)c3cccs3)CC2)CC1	none

High-throughput results from PubChem BioAssay.
